How the values were obtained:
[1] = target: T1, ATP-sensitive inward rectifier potassium channel 10 (Homo sapiens, UniProt P78508); test: Inhibition of Kir4.1 (unknown origin)
T1 sequence (P78508 whole entry): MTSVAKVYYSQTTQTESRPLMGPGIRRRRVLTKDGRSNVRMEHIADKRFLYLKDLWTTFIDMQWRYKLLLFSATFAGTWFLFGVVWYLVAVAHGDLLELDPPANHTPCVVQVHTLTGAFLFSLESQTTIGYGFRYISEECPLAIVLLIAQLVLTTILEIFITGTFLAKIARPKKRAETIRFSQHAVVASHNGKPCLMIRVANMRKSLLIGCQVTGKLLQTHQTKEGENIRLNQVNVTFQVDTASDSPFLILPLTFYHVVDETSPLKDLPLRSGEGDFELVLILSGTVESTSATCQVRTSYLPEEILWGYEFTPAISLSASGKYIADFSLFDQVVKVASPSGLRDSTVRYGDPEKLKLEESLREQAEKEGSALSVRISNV

Rattus norvegicus [2] = test: Antihypertensive activity in […] rat model assessed as change in systolic blood pressure at 10 mg/kg, po administered qd measured on day 3; assay type: functional
Method in brief: (§1)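 Spontaneously hypertensive rats were dosed orally once daily for 3 days. Systolic blood pressure change was read on day 3 relative to vehicle, with n = 5 per group.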

Rattus norvegicus [3] = test: Antihypertensive activity in […] rat model assessed as increase in diuresis at 3 mg/kg, po qd measured on day 1 post dose relative to control; assay type: functional
Method in brief: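 Spontaneously hypertensive rats dosed orally once daily for 3 days at 3, 10 and 30 mg/kg (reference diuretic at 25 mg/kg); 24 h urine output on day 1 expressed as fold increase over vehicle-treated rats; n = 5 per group.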

[4] = Unbound fraction in rat plasma; assay type: ADME, cell-free
Cytochrome P450 2C9 = Cytochrome P450 2C9 (Homo sapiens, UniProt P11712); test: Inhibition of CYP2C9 (unknown origin); assay type: ADME
Rattus norvegicus [5] = test: Antihypertensive activity in […] rat model assessed as change in systolic blood pressure at 30 mg/kg, po administered qd measured on day 3; assay type: functional; method in brief: as §1
[6] = Oral bioavailability in Beagle dog at 2 mg/kg administered qd; assay type: ADME, organism-based, Canis lupus familiaris; details: in vivo
[7] = Half life in rhesus monkey at 1 mg/kg, iv or 2 mg/kg, po administered qd; assay type: ADME, organism-based, Macaca mulatta; details: in vivo
[8] = target: Voltage-gated inwardly rectifying potassium channel KCNH2 (Homo sapiens, UniProt Q12809); test: Inhibition of human ERG by electrophysiology method
[9] = Maximum free plasma concentration in iv dosed anesthetized cardiovascular guinea pig model; assay type: ADME, organism-based, Cavia porcellus; details: in vivo
Method in brief: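 Anesthetized guinea pig cardiovascular model, n = 3. The compound was given by IV infusion while the QTc interval was monitored. Unbound plasma concentration was taken as the maximal average peak value.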

Cytochrome P450 2C9, sequence (P11712 whole entry): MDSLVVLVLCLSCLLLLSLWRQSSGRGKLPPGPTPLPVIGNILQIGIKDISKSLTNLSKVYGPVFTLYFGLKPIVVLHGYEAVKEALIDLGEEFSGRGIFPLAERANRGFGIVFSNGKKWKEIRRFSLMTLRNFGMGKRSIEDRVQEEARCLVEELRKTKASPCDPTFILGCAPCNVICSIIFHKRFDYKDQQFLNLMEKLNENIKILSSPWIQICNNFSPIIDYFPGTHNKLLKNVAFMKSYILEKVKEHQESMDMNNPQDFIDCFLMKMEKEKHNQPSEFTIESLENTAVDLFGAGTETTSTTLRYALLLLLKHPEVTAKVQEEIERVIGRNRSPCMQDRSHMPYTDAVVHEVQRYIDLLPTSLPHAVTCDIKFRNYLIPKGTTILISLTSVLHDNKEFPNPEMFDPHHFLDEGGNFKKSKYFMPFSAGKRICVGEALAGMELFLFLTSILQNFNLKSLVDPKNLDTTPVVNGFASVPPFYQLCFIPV
Voltage-gated inwardly rectifying potassium channel KCNH2, sequence (Q12809 whole entry): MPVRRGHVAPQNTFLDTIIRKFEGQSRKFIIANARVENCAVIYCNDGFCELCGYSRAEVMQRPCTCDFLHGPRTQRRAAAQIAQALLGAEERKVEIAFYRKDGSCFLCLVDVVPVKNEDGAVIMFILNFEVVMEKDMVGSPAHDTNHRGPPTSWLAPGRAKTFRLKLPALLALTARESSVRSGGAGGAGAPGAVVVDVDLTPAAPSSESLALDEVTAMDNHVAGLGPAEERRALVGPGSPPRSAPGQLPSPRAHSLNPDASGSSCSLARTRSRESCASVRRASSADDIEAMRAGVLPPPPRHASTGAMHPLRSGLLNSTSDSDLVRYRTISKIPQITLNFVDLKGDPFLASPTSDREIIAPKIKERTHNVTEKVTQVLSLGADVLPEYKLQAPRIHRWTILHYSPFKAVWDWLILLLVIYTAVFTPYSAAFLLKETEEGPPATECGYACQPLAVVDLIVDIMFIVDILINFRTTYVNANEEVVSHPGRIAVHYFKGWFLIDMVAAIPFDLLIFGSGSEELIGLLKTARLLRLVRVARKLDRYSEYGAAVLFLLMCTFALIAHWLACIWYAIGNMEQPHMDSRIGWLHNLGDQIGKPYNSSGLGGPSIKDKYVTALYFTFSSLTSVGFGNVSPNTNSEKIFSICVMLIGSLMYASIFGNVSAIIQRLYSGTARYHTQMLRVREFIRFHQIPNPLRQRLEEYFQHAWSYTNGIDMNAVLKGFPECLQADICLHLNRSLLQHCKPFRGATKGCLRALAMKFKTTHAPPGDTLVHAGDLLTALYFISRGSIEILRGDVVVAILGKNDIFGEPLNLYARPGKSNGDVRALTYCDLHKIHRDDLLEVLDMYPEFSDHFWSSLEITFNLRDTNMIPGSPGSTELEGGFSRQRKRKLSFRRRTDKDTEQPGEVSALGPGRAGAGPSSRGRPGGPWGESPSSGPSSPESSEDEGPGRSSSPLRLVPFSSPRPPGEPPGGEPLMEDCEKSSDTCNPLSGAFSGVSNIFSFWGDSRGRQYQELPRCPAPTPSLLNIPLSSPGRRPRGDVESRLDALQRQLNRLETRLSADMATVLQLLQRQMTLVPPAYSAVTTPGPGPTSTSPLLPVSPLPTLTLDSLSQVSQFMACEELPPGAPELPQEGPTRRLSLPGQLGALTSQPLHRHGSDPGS

For `Cc1c([C@@H]2CN3CCN(C(=O)Cc4ccc(-n5cnnn5)cn4)C[C@H]3CO2)ccc(F)c1C#N`, the IC50 [1] was over 100 µM, the Activity (Rattus norvegicus [2]) was -16 mmHg and the “fold change (FC)” value (Rattus norvegicus [3]) was 1.4. For the same compound, the fraction unbound [4] was 0.48, the IC50 (Cytochrome P450 2C9) was over 50 µM and the Activity (Rattus norvegicus [5]) was -16 mmHg. For the same compound, the bioavailability [6] was 100%, the half-life [7] was 5 h and the IC50 [8] was 20.3 µM. For the same compound, the “Cp(f)max” value [9] was 83 µM.

— ChEMBL document CHEMBL3868612, “Discovery of a potent and selective ROMK inhibitor with improved pharmacokinetic properties based on an octahydropyrazino[2,1-c][1,4]oxazine scaffold” (Bioorg Med Chem Lett, 2016)
